{"data": "Assay results gathered from unrelated publications", "read-out": "DPPH scavenging"}
{"SMILES": "COc1cc(C(CC(N)=O)NCCc2ccc(O)c(O)c2)ccc1O (stereo not drawn)", "IC50": "80.2 µg/mL"}
{"SMILES": "Cc1cc2nc(-c3ccccc3OCc3ccccc3)[nH]c2cc1C", "technique": "absorbance", "IC50": "1800 nM"}
{"SMILES": "COc1ccc(OC)c(NC(=O)Cc2c[nH]c3ccccc23)c1", "IC50": "2000 nM"}
{"SMILES": "COc1cc(-c2oc3cc(O)cc(O)c3c(=O)c2O[C@@H]2O[C@H](CO)[C@@H](O)[C@H](O)[C@H]2O)ccc1O", "technique": "absorbance", "IC50": "> 500000 nM"}
{"SMILES": "Cc1cc(C(C)(C)C)c(O)c(C(C)(C)C)c1", "IC50": "25.2 µg/mL"}
{"SMILES": "O=C(O)c1cc(O)c(O)c(O)c1", "technique": "absorbance", "IC50": "36700 nM"}
{"SMILES": "COc1cc(C(CC(=O)c2ccc(Br)cc2)NCCc2ccc(O)c(O)c2)ccc1O (stereo not drawn)", "IC50": "15.2 µg/mL"}
{"SMILES": "COc1cc(C=CC(=O)CC(c2ccc([N+](=O)[O-])cc2)n2ccnc2)ccc1O (stereo not drawn)", "IC50": "26.9 µg/mL"}
{"SMILES": "CCOC(=O)c1cc(O)c(O)c(O)c1", "technique": "absorbance", "IC50": "43400 nM"}
{"SMILES": "Cc1ccc(NC(=O)Cc2c[nH]c3ccccc23)c(C)c1", "IC50": "2670 nM"}
{"SMILES": "Cc1c(C)c2c(c(C)c1O)CCC(C)(C(=O)O)O2 (stereo not drawn)", "technique": "absorbance", "IC50": "7.06 µg/mL"}
{"SMILES": "O=C(Cc1c[nH]c2ccccc12)Nc1ccc(F)cc1F", "IC50": "1710 nM"}
{"SMILES": "COc1cc(C=Cc2cc(-c3ccccc3)nc(O)n2)ccc1O", "IC50": "24 µg/mL"}
{"SMILES": "O=C(Cc1c[nH]c2ccccc12)Nc1ccc(Br)cc1", "IC50": "1030 nM"}
{"SMILES": "COc1cc(C(CC(=O)c2ccc([N+](=O)[O-])cc2)NCCc2ccc(O)c(O)c2)ccc1O (stereo not drawn)", "IC50": "14.6 µg/mL"}
{"SMILES": "O=C1O[C@H]([C@@H](O)CO)C(O)=C1O", "IC50": "4960 nM"}
{"SMILES": "COC(=O)c1cc(O)c(O)c(O)c1", "technique": "absorbance", "IC50": "35000 nM"}
{"SMILES": "COc1ccc(-c2nc3cc(Cl)ccc3[nH]2)cc1OCc1ccccc1", "technique": "absorbance", "IC50": "2760 nM"}
{"SMILES": "O=C1O[C@H]([C@@H](O)CO)C(O)=C1O", "technique": "absorbance", "IC50": "141000 nM"}
{"SMILES": "O=C(Cc1c[nH]c2ccccc12)Nc1cccc(F)c1", "IC50": "1530 nM"}
{"SMILES": "COc1ccc(-c2nc3cc([N+](=O)[O-])ccc3[nH]2)cc1OCc1ccccc1", "technique": "absorbance", "IC50": "2570 nM"}
